IC50, ED50 and Ki data for three molecules are collected here from ChEMBL document CHEMBL1125181, “Naphthosultam derivatives: a new class of potent and selective 5-HT2 antagonists” (J Med Chem, 1991).

Test [1] concerns the target T1, D(2) dopamine receptor (Rattus norvegicus, UniProt P61169). The experiment in a line: The concentration required to inhibit [3H]spiperone binding to dopamine receptor D2 in rat brain membranes (in vitro). Format: cell membranes. An outline of the steps: (§1)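 Rat striatal membranes (0.05 mg/mL protein) in Tris-HCl with BSA 2 mg/mL, NaCl, cinanserin 10⁻⁶ M and compound. [3H]spiperone (final 0.05 nM) added after 5 min, incubation continued 40 min. Nonspecific binding from 10⁻⁶ M sulpiride. Filtration and scintillation counting.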

Test [2] has as its target T2, Adrenergic receptor alpha-1 (Rattus norvegicus, UniProt P15823+P23944+P43140).
T2 sequence (P15823 whole entry): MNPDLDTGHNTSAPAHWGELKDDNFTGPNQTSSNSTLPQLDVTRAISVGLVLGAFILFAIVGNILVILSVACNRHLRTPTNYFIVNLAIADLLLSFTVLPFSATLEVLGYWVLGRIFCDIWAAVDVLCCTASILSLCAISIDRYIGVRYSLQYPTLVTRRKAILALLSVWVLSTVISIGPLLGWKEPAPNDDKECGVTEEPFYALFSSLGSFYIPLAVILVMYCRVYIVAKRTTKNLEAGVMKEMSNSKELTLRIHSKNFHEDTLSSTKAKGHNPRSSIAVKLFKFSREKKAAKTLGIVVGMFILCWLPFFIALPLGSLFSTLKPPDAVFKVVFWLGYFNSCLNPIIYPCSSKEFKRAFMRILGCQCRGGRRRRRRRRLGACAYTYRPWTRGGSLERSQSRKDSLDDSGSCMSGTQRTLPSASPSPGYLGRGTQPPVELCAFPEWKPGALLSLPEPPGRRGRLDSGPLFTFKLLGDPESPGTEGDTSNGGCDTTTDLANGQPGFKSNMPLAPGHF
T2 sequence (P23944 whole entry): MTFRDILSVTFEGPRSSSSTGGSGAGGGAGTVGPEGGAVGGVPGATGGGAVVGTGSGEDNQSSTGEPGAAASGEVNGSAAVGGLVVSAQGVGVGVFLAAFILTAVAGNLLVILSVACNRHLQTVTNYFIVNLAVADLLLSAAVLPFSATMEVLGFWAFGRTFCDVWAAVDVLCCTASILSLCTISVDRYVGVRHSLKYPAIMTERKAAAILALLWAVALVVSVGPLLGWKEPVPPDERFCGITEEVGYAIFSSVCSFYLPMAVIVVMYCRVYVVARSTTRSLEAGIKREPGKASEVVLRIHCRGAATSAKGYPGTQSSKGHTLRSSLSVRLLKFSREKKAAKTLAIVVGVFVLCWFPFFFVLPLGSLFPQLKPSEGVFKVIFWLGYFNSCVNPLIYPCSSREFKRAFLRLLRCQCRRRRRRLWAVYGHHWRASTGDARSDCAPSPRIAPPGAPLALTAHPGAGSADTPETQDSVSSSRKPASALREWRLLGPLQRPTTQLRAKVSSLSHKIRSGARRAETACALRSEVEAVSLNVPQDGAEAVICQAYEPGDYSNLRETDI
T2 sequence (P43140 whole entry): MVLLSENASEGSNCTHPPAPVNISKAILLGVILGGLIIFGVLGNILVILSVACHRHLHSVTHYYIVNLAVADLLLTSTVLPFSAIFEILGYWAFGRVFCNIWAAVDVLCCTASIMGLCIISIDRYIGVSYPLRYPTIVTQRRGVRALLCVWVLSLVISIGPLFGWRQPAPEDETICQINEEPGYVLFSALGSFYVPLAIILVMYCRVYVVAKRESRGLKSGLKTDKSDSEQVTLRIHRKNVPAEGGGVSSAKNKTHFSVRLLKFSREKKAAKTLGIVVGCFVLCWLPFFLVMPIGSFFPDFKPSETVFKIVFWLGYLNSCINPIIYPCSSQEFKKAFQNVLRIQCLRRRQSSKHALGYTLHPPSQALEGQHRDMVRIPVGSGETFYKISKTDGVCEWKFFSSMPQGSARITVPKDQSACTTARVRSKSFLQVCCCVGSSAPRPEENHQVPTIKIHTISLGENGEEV
The experiment in a line: The concentration required to inhibit 3[H]prazosin binding to Alpha-1 adrenergic receptor in rat brain membranes was measured (in vitro). Format: cell membranes. An outline of the steps: (§2)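 Male Sprague-Dawley rat cerebrocortical membranes (0.15 mg/mL protein) in Tris-HCl pH 7.6 with BSA 2 mg/mL. Incubated 40 min at 25 °C with compound and [3H]prazosin (final 0.065 nM). Nonspecific binding from 10⁻⁶ M phentolamine. Filtration and scintillation counting. IC50 values are the mean of at least 2 runs, each with 6 concentrations in triplicate.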

In test [3] the target is Serotonin 2 (5-HT2) receptor (Rattus norvegicus, UniProt P30994+P08909+P14842). As to the kind of experiment: The concentration required to inhibit [3H]ketanserin binding to 5-hydroxytryptamine 2 receptor in rat brain membranes (in vitro). The class given is cell membranes. An outline of the steps:
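Male Sprague-Dawley rat cortical membranes (0.15 mg/mL protein) in Tris-HCl pH 7.6 with BSA 2 mg/mL. Incubated 15 min at 37 °C with compound and [3H]ketanserin (final 0.4 nM). Nonspecific binding from 10⁻⁶ M methysergide. Filtration and scintillation counting. IC50 by nonlinear regression; mean of at least 2 runs, 6 concentrations in triplicate.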

The test system of test [4] is Rattus norvegicus. As to the kind of experiment: The concentration required to induce head twich for 1 hours in rats when given po (in vivo). Format: functional. An outline of the steps: (§3)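 Rats, 6 per dose, dosed sc or po, then given mescaline 20 mg/kg iv 1 h later (6 or 16 h later for duration of action). Head twitches counted for 15 min from injection. Fewer than 3 twitches counted as antagonism.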

In test [5] the test system is Rattus norvegicus. As to the kind of experiment: The concentration required to induce head twich for 6 hours in rats when given po (in vivo). Format: functional. An outline of the steps: as §3
In test [6] the test system is Rattus norvegicus. As to the kind of experiment: The concentration required to induce head twich for 1 hours in rats when given sc (in vivo). The class given is functional. An outline of the steps: as §3
Test [7] has as its system Rattus norvegicus. The experiment in a line: The concentration required to induce head twich for 6 hours in rats when given sc (in vivo). The class given is functional. A digest of the protocol:
as §3

The target of test [8] is T1, D(2) dopamine receptor. As to the kind of experiment: Binding constant against dopamine receptor D2 […]. A digest of the protocol:
as §1

The target in test [9] is T3, Histamine H1 receptor (Cavia porcellus, UniProt P31389). As to the kind of experiment: Binding constant against histamine H1 receptor […]. A digest of the protocol:
(§4)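 Male guinea pig cerebellar membranes (0.35 mg/mL protein) in 50 mM sodium phosphate pH 7.5. Incubated 30 min at 25 °C with compound and [3H]mepyramine (final 0.7 nM). Nonspecific binding from 10⁻⁶ M promethazine. Filtration through glass-fibre filters and liquid scintillation counting.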

For test [10], the system named is Rattus norvegicus. As to the kind of experiment: The concentration required to induce head twich for 16 hours in rats when given po (in vivo). The class given is functional. An outline of the steps: as §3
Test [11] concerns Mus musculus. The experiment in a line: The concentration required to induce head twich in mice when given po (in vivo). The class given is functional. A digest of the protocol:
(§5)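 Mice, 6 per dose, dosed sc 60 min or po 90 min before mescaline 50 mg/kg ip. Observed for 2 min starting 15 min after mescaline; head twitches scored as all-or-none.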

Test [12] deals with Mus musculus. The experiment in a line: The concentration required to induce head twich in mice when given sc (in vivo). Format: functional. An outline of the steps: as §5
Test [13] addresses T4, 5-hydroxytryptamine receptor 1A (Rattus norvegicus, UniProt P19327).
T4 sequence (P19327 whole entry): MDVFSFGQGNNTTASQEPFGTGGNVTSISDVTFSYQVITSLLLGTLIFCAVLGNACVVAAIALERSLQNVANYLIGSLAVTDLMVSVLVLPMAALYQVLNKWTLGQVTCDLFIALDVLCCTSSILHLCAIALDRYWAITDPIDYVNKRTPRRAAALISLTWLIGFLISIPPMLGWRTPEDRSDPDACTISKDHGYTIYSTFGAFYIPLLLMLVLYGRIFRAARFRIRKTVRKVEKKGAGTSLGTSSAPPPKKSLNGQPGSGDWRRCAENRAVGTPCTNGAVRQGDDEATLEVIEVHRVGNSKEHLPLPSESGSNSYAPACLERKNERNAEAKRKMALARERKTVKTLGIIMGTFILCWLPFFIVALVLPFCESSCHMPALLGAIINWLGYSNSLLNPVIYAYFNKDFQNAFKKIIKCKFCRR
As to the kind of experiment: Binding constant against 5-hydroxytryptamine 1A receptor (in vivo). The settings on record: in the assay text read “(in vitro)” for “(in vivo)”. An outline of the steps: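 Rat hippocampal membranes (1 mg/mL protein, Tris-HCl) preincubated 5 min at 37 °C with compound, then [3H]-8-OH-DPAT (final 1 nM) added for a further 10 min. Nonspecific binding from 10⁻⁵ M serotonin. Filtration through glass-fibre filters, two ice-cold buffer washes, scintillation counting of bound radioactivity.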

Test [14] deals with Rattus norvegicus. The experiment in a line: The concentration required to induce head twich for 16 hours in rats when given sc (in vivo). Format: functional. An outline of the steps:
as §3

The target in test [15] is T1, D(2) dopamine receptor. The experiment in a line: Binding constant against dopamine receptor D2 (in vitro). An outline of the steps:
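Rat striatal membranes (0.05 mg protein/mL, Tris-HCl with 2 mg/mL BSA, NaCl, 10^-6 M cinanserin) preincubated 5 min with test compound. [3H]spiperone (final 0.05 nM) then added for a further 40 min. Nonspecific binding defined with 10^-6 M sulpiride. Read-out by filtration and scintillation counting.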

Test [16] addresses T2, Adrenergic receptor alpha-1. As to the kind of experiment: The concentration required to inhibit [3H]prazosin binding to Alpha-1 adrenergic receptor in rat brain membranes was measured (in vitro). The class given is cell membranes.
Test [17] has the same target. As to the kind of experiment: Binding constant against Alpha-1 adrenergic receptor (in vitro). The class given is protein assay. An outline of the steps: as §2
The target of test [18] is T3, Histamine H1 receptor. As to the kind of experiment: Binding constant against histamine H1 receptor (in vitro). A digest of the protocol: as §4

T1 sequence (P61169 whole entry): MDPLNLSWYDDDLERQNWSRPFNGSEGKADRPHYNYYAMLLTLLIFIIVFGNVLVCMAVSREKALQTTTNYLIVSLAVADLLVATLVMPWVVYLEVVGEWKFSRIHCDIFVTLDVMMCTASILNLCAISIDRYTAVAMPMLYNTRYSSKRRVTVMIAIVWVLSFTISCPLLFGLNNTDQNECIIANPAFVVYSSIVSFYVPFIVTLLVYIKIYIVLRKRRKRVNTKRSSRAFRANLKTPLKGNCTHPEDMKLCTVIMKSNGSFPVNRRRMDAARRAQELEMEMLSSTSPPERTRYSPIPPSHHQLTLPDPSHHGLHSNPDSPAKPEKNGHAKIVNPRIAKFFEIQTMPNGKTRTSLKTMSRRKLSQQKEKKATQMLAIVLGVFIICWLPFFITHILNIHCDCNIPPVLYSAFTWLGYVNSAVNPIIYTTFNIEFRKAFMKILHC
T3 sequence (P31389 whole entry): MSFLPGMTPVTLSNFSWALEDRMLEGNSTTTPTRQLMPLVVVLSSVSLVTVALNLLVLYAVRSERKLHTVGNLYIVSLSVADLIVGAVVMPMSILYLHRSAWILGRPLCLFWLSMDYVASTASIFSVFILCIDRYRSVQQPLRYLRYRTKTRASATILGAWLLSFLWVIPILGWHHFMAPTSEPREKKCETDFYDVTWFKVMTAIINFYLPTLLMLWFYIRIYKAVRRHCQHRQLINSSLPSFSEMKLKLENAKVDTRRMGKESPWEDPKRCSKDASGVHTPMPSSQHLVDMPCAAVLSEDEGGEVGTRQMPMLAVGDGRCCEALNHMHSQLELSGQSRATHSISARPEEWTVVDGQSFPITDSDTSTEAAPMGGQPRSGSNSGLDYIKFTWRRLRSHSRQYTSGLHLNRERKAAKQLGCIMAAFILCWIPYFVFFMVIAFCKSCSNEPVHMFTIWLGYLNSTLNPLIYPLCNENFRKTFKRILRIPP

In the case of `O=S1(=O)c2cccc3cccc(c23)N1CCCCN1CCN(c2ccc(F)cc2)CC1`, the half-inhibitory concentration (IC50) – broadly, the concentration that inhibits the measured activity by half – is 300 nM on D(2) dopamine receptor [1], 11 nM in test [2] and 3.7 nM in [3].

With `O=S1(=O)c2cccc3cccc(c23)N1CCCN1CCN(c2ccc(F)cc2)CC1` [FANANSERIN], the ED50 (as a rule, the dose at which the effect has come halfway, by size or by number of responders) in the test on Rattus norvegicus [4] was determined as 0.99 mg/kg; in the test on Rattus norvegicus [5], 2.38 mg/kg; in the test on Rattus norvegicus [6], 0.65 mg/kg; in the test on Rattus norvegicus [7], 0.45 mg/kg; with Rattus norvegicus [10], 14.2 mg/kg; in the test with Mus musculus [11], 0.43 mg/kg. Also, the 50% effective dose (ED50) in the test on Mus musculus [12] worked out at 0.16 mg/kg; in the test on Rattus norvegicus [14] it was 5.91 mg/kg. Besides, the values for the Ki (on D(2) dopamine receptor [8]; on Histamine H1 receptor [9]; in test [13]) were above 1000 nM, 25 nM and 70 nM, respectively. At D(2) dopamine receptor [1], this molecule came in with a half-maximal inhibitory concentration (IC50) above 1000 nM.

For `Cc1nc2sccn2c(=O)c1CCN1CCC(=C(c2ccc(F)cc2)c2ccc(F)cc2)CC1` [RITANSERIN], the 50% effective dose (ED50) with Rattus norvegicus [4] was determined as 2.55 mg/kg; in the test on Rattus norvegicus [5], 1.54 mg/kg; in the test with Rattus norvegicus [6], 0.38 mg/kg; in the test with Rattus norvegicus [7], 0.55 mg/kg; with Rattus norvegicus [10], 18.4 mg/kg; in the test with Mus musculus [11] it was 0.09 mg/kg. The values for the 50% effective dose (ED50) with Mus musculus [12] and in the test with Rattus norvegicus [14] were 0.29 mg/kg and above 5 mg/kg, respectively. The Ki (as a rule, the dissociation constant of the complex between target and ligand, obtained from inhibition or displacement) at D(2) dopamine receptor [15] was found to be 22 nM; in test [17], 29 nM; on Histamine H1 receptor [18], 6 nM. Moreover, the half-maximal inhibitory concentration (IC50) in test [16] was determined as 37 nM; at D(2) dopamine receptor [1], 23 nM.
